In ChEMBL document CHEMBL1255453, “Affinity of ceftaroline and other beta-lactams for penicillin-binding proteins from Staphylococcus aureus and Streptococcus pneumoniae” (Antimicrob Agents Chemother, 2010):
≈ marks a conversion by molar mass, not a printed value.

Assays:
[1] = molecular target: Penicillin-binding protein 2x (Streptococcus pneumoniae serotype 4 (strain ATCC BAA-334 / TIGR4), UniProt P14677); assay: Binding affinity to penicillin-resistant Streptococcus pneumoniae 3413 PBP2X by competitive binding assay
Outline: (§1)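 Whole pneumococcal cells were grown to OD600 0.3 in Todd-Hewitt broth plus 0.5% yeast extract, then resuspended in 50 mM NaPO4, pH 7.0. Cells at 10^8 to 5 × 10^8 CFU/ml were exposed to β-lactam for 10 min at 37°C, alongside a reference without drug. They were then labeled with 10 μg/ml Bocillin FL for 15 min at 37°C. Proteins were resolved by SDS-PAGE and fluorescence read at 520 nm. IC50 was taken as 50% inhibition of Bocillin FL binding, from 2 experiments.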

[2] = Binding affinity to against penicillin-susceptible Streptococcus pneumoniae 1076 PBP2A by competitive binding assay
Outline: (§2)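 Whole pneumococcal cells grown to OD600 0.3 in Todd-Hewitt broth with 0.5% yeast extract, resuspended in 50 mM NaPO4 pH 7.0. Cells (10^8–5 × 10^8 CFU/ml) incubated with β-lactam 10 min at 37°C, then Bocillin FL 10 μg/ml, 15 min at 37°C. SDS-PAGE, 520 nm fluorescence; IC50 = 50% inhibition of Bocillin FL binding; 2 experiments.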

[3] = molecular target: T1, Penicillin-binding protein 2B (Streptococcus pneumoniae serotype 4 (strain ATCC BAA-334 / TIGR4), UniProt P0A3M5); assay: Binding affinity to penicillin-resistant Streptococcus pneumoniae 2527 PBP2B by competitive binding assay; outline: as §1
T1 sequence (P0A3M5 whole entry): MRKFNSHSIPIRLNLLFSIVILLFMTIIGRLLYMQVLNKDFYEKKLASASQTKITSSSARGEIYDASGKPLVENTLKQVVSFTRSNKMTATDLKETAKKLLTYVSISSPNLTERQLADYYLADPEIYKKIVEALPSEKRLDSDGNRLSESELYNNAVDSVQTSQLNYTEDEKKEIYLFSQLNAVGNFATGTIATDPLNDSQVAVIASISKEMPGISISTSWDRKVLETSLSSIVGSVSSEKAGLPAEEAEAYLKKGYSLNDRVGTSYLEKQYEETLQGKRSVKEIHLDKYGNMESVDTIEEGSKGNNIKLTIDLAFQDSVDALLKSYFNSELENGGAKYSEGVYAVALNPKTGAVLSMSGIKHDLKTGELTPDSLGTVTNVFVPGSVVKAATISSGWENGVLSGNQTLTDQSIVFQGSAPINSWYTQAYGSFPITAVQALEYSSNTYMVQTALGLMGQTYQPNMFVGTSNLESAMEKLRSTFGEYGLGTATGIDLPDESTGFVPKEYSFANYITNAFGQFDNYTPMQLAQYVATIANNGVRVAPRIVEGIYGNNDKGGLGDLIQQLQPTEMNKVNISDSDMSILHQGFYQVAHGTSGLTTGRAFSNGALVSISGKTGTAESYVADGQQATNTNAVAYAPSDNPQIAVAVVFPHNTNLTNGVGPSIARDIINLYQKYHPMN

[4] = molecular target: T2, Penicillin-binding protein 1A (Streptococcus pneumoniae serotype 4 (strain ATCC BAA-334 / TIGR4), UniProt Q04707); assay: Binding affinity to penicillin-resistant Streptococcus pneumoniae 3413 PBP1A by competitive binding assay; outline: as §1
T2 sequence (Q04707 whole entry): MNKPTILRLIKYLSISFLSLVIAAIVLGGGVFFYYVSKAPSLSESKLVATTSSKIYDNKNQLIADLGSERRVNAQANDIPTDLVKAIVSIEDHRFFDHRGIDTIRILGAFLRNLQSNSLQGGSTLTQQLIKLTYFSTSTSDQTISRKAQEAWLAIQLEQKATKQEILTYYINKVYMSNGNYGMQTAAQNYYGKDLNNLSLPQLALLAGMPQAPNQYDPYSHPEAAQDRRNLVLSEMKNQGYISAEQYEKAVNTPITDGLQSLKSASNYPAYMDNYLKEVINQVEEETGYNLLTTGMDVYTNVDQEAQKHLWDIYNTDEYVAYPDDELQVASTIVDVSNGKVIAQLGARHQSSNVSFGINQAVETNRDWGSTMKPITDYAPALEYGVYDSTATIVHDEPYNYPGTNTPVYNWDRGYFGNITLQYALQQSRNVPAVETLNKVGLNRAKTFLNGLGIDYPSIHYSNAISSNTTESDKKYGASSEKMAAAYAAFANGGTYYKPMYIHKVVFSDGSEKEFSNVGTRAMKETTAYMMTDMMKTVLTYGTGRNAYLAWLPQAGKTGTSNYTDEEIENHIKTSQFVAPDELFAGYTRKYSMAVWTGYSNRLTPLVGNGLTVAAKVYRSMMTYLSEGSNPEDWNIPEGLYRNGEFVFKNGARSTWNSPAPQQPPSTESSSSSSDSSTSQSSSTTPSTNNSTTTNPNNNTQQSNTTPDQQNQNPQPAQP

[5] = molecular target: T3, Penicillin-binding protein 2x (Streptococcus pneumoniae serotype 4 (strain ATCC BAA-334 / TIGR4), UniProt P14677); assay: Binding affinity to against penicillin-susceptible Streptococcus pneumoniae 1076 PBP2X by competitive binding assay; outline: as §2
T3 sequence (P14677 whole entry): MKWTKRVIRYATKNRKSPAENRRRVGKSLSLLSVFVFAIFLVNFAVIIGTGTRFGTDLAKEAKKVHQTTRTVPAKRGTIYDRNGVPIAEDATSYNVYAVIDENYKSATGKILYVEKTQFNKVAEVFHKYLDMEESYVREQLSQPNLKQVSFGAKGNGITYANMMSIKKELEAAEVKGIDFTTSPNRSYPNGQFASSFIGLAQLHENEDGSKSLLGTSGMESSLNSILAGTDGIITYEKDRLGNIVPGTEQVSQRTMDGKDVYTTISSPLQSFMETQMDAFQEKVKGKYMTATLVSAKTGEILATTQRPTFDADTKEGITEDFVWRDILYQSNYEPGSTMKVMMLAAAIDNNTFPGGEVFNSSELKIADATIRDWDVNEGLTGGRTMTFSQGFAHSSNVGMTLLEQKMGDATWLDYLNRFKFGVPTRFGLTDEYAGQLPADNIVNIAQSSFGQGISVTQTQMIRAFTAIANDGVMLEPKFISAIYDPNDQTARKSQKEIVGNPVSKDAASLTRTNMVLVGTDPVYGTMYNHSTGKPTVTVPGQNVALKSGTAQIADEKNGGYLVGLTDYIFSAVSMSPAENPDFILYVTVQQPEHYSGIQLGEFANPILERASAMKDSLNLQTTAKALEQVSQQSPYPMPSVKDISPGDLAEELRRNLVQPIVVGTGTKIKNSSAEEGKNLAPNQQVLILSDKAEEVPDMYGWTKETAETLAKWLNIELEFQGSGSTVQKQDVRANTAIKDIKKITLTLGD

Row | Structure (SMILES) | IC50 [1] [µM] | IC50 [2] [µg/mL] | IC50 [3] [µM] | IC50 [4] [µM] | IC50 [5] [µM]
1 | CO/N=C(\C(=O)N[C@@H]1C(=O)N2C(C(=O)O)=C(COC(C)=O)CS[C@H]12)c1csc(N)n1 [CEFOTAXIME] | 8.78 | 0.25 (≈ 0.549 µM) | 8.78 | 0.549 | 0.549
2 | CO/N=C(\C(=O)N[C@@H]1C(=O)N2C(C(=O)O)=C(CSc3nc(=O)c(O)nn3C)CS[C@H]12)c1csc(N)n1 [CEFTRIAXONE] | 7.21 | 0.25 (≈ 0.451 µM) | 7.21 | 0.451 | 0.18
